Test results published in PubChem BioAssay AID652250 (Vanderbilt Specialized Chemistry Center, 2013).
Active and inactive are the calls of the source.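 The calls were made as follows: active = compounds leaving under half of the peptide-driven platelet calcium rise; inactive = the rest.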

Biological target: Proteinase-activated receptor 4 (Homo sapiens) (UniProt Q96RI0)
Experiment: inhibition of PAR4-AP calcium signal – cell-based, single concentration, washed platelets, Fluo4 calcium (AID 652250)
Conditions: PAR4-AP calcium Fluo4 fluorescence; for % of max PAR4-AP calcium response: at 10 µM, hits give low values
Outline: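 Material – Fluo4-AM-loaded washed human platelets · Also added – PAR4-activating peptide (PAR4-AP) agonist at 80 µM · Signal – fluorescence at 480/540 nm, 1 s intervals · Read-out – peak minus basal RFU as % of per-donor DMSO control · Benchmarks – PAR4-AP-stimulated DMSO control (100%) · Replicates – triplicate wells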

Chain of Proteinase-activated receptor 4 (Homo sapiens) (Q96RI0 whole entry, looked up): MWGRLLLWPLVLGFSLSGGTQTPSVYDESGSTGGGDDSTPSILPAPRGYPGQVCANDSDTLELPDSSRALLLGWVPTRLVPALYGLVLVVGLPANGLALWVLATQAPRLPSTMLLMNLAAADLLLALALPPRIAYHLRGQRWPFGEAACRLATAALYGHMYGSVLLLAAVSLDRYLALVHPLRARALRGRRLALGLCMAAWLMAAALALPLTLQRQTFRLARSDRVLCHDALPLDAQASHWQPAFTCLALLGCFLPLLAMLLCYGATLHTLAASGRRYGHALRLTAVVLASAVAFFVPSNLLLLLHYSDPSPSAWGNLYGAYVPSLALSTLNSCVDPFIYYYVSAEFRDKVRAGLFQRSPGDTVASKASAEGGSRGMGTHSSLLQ

## FC(F)(F)Oc1ccc(-c2cn(Cc3ccccc3)c3ccccc23)cc1
  % of max PAR4-AP calcium response: inactive

## O=C(N/N=C/c1cccc2cccnc12)c1ccn(Cc2ccc(Cl)cc2)n1
  % of max PAR4-AP calcium response: inactive

## CC(C)Oc1ccc(-c2cn(Cc3ccccc3)c3ccccc23)cc1
  % of max PAR4-AP calcium response: inactive

## COc1ccc2c(c1)c(CC(=O)Nc1ccc(Cl)cn1)c(C)n2C(=O)c1ccc(Cl)cc1
  % of max PAR4-AP calcium response: inactive

## CC(C)NC(=O)CCc1cn(Cc2ccccc2)c2ccccc12
  % of max PAR4-AP calcium response: inactive

## COc1ccc(C)cc1NC(=O)Cc1cn(C)c2ccccc12
  % of max PAR4-AP calcium response: inactive

## CC(C)COc1ccc(-c2cn(Cc3ccccc3)c3ccccc23)cc1
  % of max PAR4-AP calcium response: inactive

## CN(C)c1ccc(-c2cn(Cc3ccccc3)c3ccccc23)cn1
  % of max PAR4-AP calcium response: inactive

## Clc1ccc(-n2cc(-c3ccccc3)c3c(NCc4cccs4)ncnc32)cc1
  % of max PAR4-AP calcium response: inactive

## Cc1cccc(NC(=O)Cn2cc(C(=O)C(F)(F)F)c3ccccc32)c1
  % of max PAR4-AP calcium response: inactive

## Cc1cc(-c2cn(Cc3ccccc3)c3ccccc23)cnc1F
  % of max PAR4-AP calcium response: inactive

## Fc1ccccc1Cn1cc(C(=S)N2CCOCC2)c2ccccc21
  % of max PAR4-AP calcium response: inactive

## Cc1ccc(-n2cc(-c3ccccc3)c3c(N4CC(C)OC(C)C4)ncnc32)cc1 (stereo not given)
  % of max PAR4-AP calcium response: inactive

## COc1ccc2c(c1)c(C(=O)N1CCCC1)c(C)n2Cc1ccccc1
  % of max PAR4-AP calcium response: inactive

## O=C(c1cn(CCOc2ccc(F)cc2)c2ccccc12)C(F)(F)F
  % of max PAR4-AP calcium response: inactive

## O=C(Cn1cc(C(=O)C(F)(F)F)c2ccccc21)NC1CCCCCC1
  % of max PAR4-AP calcium response: inactive

## COc1ccc(-c2cn(Cc3cccc(F)c3)c3ccccc23)cn1
  IC50: 3.85 µM

## Cc1ccc(-n2cc(-c3ccccc3)c3c(NCC4CCCO4)ncnc32)cc1Cl (stereo not given)
  % of max PAR4-AP calcium response: inactive

## COc1ccccc1OCCCn1cc(C(=O)C(F)(F)F)c2ccccc21
  % of max PAR4-AP calcium response: inactive

## Cc1c(C)n(CC(O)CNCCO)c2ccccc12 (stereo not given)
  % of max PAR4-AP calcium response: inactive

## CCn1c(C(=O)O)c(CC(=O)N(C)c2ccc(F)cc2)c2ccccc21
  % of max PAR4-AP calcium response: inactive

## FC(F)(F)c1cccc(-n2cc(-c3ccccc3)c3c(NC4CCCC4)ncnc32)c1
  % of max PAR4-AP calcium response: inactive

## N#Cc1ccc(-c2cn(Cc3ccccc3)c3ccccc23)cc1
  % of max PAR4-AP calcium response: inactive

## Cn1cnnc1SCC(=O)n1c2c(c3ccccc31)CCCC2
  % of max PAR4-AP calcium response: inactive

## Cc1cc(OCCn2cc(C(=S)N3CCOCC3)c3ccccc32)ccc1Cl
  % of max PAR4-AP calcium response: inactive

## OCc1cn(Cc2ccccc2Cl)c2ccccc12
  % of max PAR4-AP calcium response: inactive

## Fc1ccc(-c2cn(Cc3ccccc3)c3ccccc23)cn1
  IC50: 10 µM

## OC(CNCc1ccccc1)Cn1c2c(c3ccccc31)CCCC2 (stereo not given)
  % of max PAR4-AP calcium response: inactive

## CC(=O)n1cc(C(C[N+](=O)[O-])SCc2ccccc2)c2ccccc21 (stereo not given)
  % of max PAR4-AP calcium response: inactive

## CC(C)Oc1ccc(-c2cn(Cc3ccccc3)c3ccccc23)cc1F
  % of max PAR4-AP calcium response: inactive

## CCN(CC)c1ncnc2c1c(-c1ccccc1)cn2-c1ccc(C)c(Cl)c1
  % of max PAR4-AP calcium response: inactive

## Cc1nn(-c2ccccc2)c2[nH]c(C(F)(F)F)cc(=O)c12
  % of max PAR4-AP calcium response: inactive

## COc1ccccc1OCCn1cc(C(=S)N2CCCC2)c2ccccc21
  % of max PAR4-AP calcium response: inactive

## CCn1ccc(C(=O)Nc2sc(C(=O)OC)c(C)c2C(=O)OC)n1
  % of max PAR4-AP calcium response: inactive

## Cc1c(C)n(CC(O)CNCc2ccccc2)c2ccccc12 (stereo not given)
  % of max PAR4-AP calcium response: inactive

## O=C(c1cn(CCOc2ccc3c(c2)OCO3)c2ccc(Br)cc12)C(F)(F)F
  % of max PAR4-AP calcium response: inactive

## O=C(Cn1cc(CO)c2ccccc21)Nc1ccccc1
  % of max PAR4-AP calcium response: inactive

## CCCNc1ncnc2c1c(-c1ccccc1)cn2-c1ccccc1
  % of max PAR4-AP calcium response: inactive

## S=C(c1cn(CCOc2ccccc2)c2ccccc12)N1CCCC1
  % of max PAR4-AP calcium response: inactive

## COc1ccccc1NS(=O)(=O)c1ccc(NC(=O)c2ccc3c(c2)c(C)c(C)n3C)cc1
  % of max PAR4-AP calcium response: inactive

## OCCc1cn(-c2ccccc2)c2ccccc12
  % of max PAR4-AP calcium response: inactive

## CCCOc1ccc(-c2cn(Cc3ccccc3)c3ccccc23)cc1
  % of max PAR4-AP calcium response: inactive

## CN(C)c1ccc(/C=N/NC(=O)c2ccn(Cc3ccc(Cl)cc3)n2)cc1
  % of max PAR4-AP calcium response: inactive

## Cc1ccc(-n2cc(-c3ccccc3)c3c(N4CCCC4)ncnc32)cc1
  % of max PAR4-AP calcium response: inactive

## FC(F)(F)c1cccc(-c2cn(Cc3ccccc3)c3ccccc23)c1
  % of max PAR4-AP calcium response: inactive

## OCCc1c(-c2ccccc2)n(Cc2ccccc2)c2ccccc12
  % of max PAR4-AP calcium response: inactive

## COc1ccc(N(C)C(=O)Cc2c(C(=O)O)n(C)c3ccccc23)cc1
  % of max PAR4-AP calcium response: inactive

## COc1ccc(-n2nc(C(=O)Nc3cccc(C)n3)c3c4ccccc4n(C)c3c2=O)cc1Cl
  % of max PAR4-AP calcium response: inactive

## Cn1cc(CC(=O)NCC2COc3ccccc3O2)c2ccccc21 (stereo not given)
  % of max PAR4-AP calcium response: inactive

## Fc1cccc(Cn2cc(C(=S)N3CCCCC3)c3ccccc32)c1
  % of max PAR4-AP calcium response: inactive

## O=C(c1cn(Cc2ccc(F)cc2)c2ccccc12)C(F)(F)F
  % of max PAR4-AP calcium response: inactive

## COc1ccc(-c2cn(Cc3cccc(-c4ccsc4)c3)c3ccccc23)cn1
  % of max PAR4-AP calcium response: inactive

## O=C(c1cn(CCCOc2ccccc2)c2ccccc12)C(F)(F)F
  % of max PAR4-AP calcium response: inactive

## COc1ccc(-n2cc(-c3ccccc3)c3c(=O)[nH]cnc32)cc1
  % of max PAR4-AP calcium response: inactive

## CSc1ccc(-c2cn(Cc3ccccc3)c3ccccc23)cn1
  % of max PAR4-AP calcium response: inactive

## Cc1c(CCO)c2ccccc2n1-c1ccccc1
  % of max PAR4-AP calcium response: inactive

## c1ccc(-c2cn(-c3ccccc3)c3ncnc(N4CCCC4)c23)cc1
  % of max PAR4-AP calcium response: inactive

## COc1ccc(-c2cn(Cc3cccc(Cl)c3)c3ccccc23)cn1
  IC50: 3.13 µM

## COc1ccc2c(c1)c(C(C)=O)c(C)n2-c1cccc(Br)c1
  % of max PAR4-AP calcium response: inactive

## NS(=O)(=O)c1ccc(CCNc2ncnc3c2c(-c2ccccc2)cn3-c2cccc(Cl)c2)cc1
  % of max PAR4-AP calcium response: inactive

## O=C(CN1CCOCC1)n1c2c(c3ccccc31)CCCC2
  % of max PAR4-AP calcium response: inactive

## Cn1cc(C(=O)Cc2ccccc2)c2ccccc21
  % of max PAR4-AP calcium response: inactive

## O=C(N/N=C/c1c[nH]c2ccccc12)c1ccn(Cc2ccc(Cl)cc2)n1
  % of max PAR4-AP calcium response: inactive

## S=C(c1cn(Cc2ccccc2Cl)c2ccccc12)N1CCCC1
  % of max PAR4-AP calcium response: inactive

## COc1ccc(OC)c(CNC(=O)CCCc2cn(C)c3ccccc23)c1
  % of max PAR4-AP calcium response: inactive

## CN(C)CCNC(=O)Cc1cn(C)c2ccccc12
  % of max PAR4-AP calcium response: inactive

## FC(F)(F)c1cccc(-n2cc(-c3ccccc3)c3c(NCCN4CCOCC4)ncnc32)c1
  % of max PAR4-AP calcium response: inactive

## Cc1ccc2c(c1)c1c3n2CCN(C(=O)CN2CCN(C(=O)c4ccco4)CC2)C3CCC1 (stereo not given)
  % of max PAR4-AP calcium response: inactive

## COc1ccc(Br)cc1CNC(=O)CCCc1cn(C)c2ccccc12
  % of max PAR4-AP calcium response: inactive

## Cc1cc(F)ncc1-c1cn(Cc2ccccc2)c2ccccc12
  % of max PAR4-AP calcium response: inactive
